Results taken from publication PMC3466779 (Biochemistry, 2012).
Values joined by “and” are separate entries in the source; they are usually repeats but may differ in a detail not shown here. Equal entries are not always repeated.

Experiments:
MtATP-PRT [1] = biological target: T1, MtATP-PRT (Mycobacterium tuberculosis, UniProt P9WMN1); experiment: Steady-state kinetics: initial velocities of the forward reaction; format: biochemical
T1 sequence (P9WMN1 1-284): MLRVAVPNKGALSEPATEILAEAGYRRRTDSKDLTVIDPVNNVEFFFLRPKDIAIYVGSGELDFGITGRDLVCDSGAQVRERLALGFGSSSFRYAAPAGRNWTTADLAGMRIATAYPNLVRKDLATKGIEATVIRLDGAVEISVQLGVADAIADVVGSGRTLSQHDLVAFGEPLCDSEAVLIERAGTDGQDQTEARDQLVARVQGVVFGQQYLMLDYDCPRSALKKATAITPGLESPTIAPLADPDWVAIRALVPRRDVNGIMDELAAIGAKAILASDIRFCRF

MtATP-PRT [2] = biological target: T1, MtATP-PRT; experiment: Pre-steady-state stopped-flow burst kinetics; format: biochemical
MtATP-PRT [3] = biological target: T1, MtATP-PRT; experiment: Steady-state inhibition studies with L-histidine; format: biochemical; details: for Kii: 7 mM MgCl2, 200 mM KCl
MtATP-PRT [4] = biological target: T1, MtATP-PRT; experiment: pH studies of L-histidine inhibition; format: biochemical; details: 0.8 mM PRPP fixed
MtATP-PRT [5] = biological target: T1, MtATP-PRT; experiment: STD-NMR saturation transfer; format: binding; details: 0.6 mM L-histidine, 30 μM HisG, 25 °C
Summary of the method: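 STD 1H NMR was run at 14.4 T with 30 μM enzyme and 0.6 mM L-histidine in 50 mM sodium phosphate at each pH, 25 °C. Saturation times of 0.2–2.0 s in 0.2 s steps were recorded interleaved, with on-resonance protein presaturation at 0.8 ppm. A single off-resonance control used 2 s. Water was suppressed by excitation sculpting. Read-out was percent transfer per histidine proton.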

MtATP-PRT [6] = biological target: T1, MtATP-PRT; experiment: Gel filtration, solution oligomeric state; details: 20 mM Tris-HCl pH 8, 100 mM NaCl; 2 mM L-histidine, or ATP
Summary of the method: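 Recombinant enzyme was expressed in E. coli BL21(DE3)pLysS and Ni-NTA purified. It was injected at 0.1–10 mg/mL onto a Sephacryl S-200 column calibrated with molecular-weight standards. Elution was isocratic for 1.5 column volumes at 0.5 mL/min in 20 mM Tris-HCl pH 8, 100 mM NaCl, with or without 2 mM L-histidine. Apparent mass was read from elution position.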

[7] = no reference given, cited from earlier work
[8] = biological target: Lactococcus lactis ATP-PRT; details: pH 8; cited from earlier work

O[C@@H](CS)[C@@H](O)CS [DTT]
effect of the thiol reducing agent on the time course (MtATP-PRT [1]; data not shown): did not alter the time course

N[C@@H](Cc1c[nH]cn1)C(=O)O [L-histidine]
Kd (MtATP-PRT [2]): 27.9 ± 3.2 µM
koff (MtATP-PRT [2]; pH 8.5, read-out: koff,L-histidine): 0.95 ± 0.03 s⁻¹
kon (MtATP-PRT [2]; pH 8.5, read-out: kon,L-histidine): 4880 ± 717 M⁻¹ s⁻¹
Ki (MtATP-PRT [3]): 25.7 ± 12.8 µM
IC50 (MtATP-PRT [3]; IC50,L-histidine, 50 mM Tris-HCl pH 8.5, 7 mM MgCl2, 200 mM KCl, 1.6 mM ATP, 0.8 mM PRPP, 25 °C): 33.3 µM and 33 µM
Hill number (MtATP-PRT [3]; IC50 curve, pH 8.5, 1.6 mM ATP, 0.8 mM PRPP): 1.5
Kii (MtATP-PRT [3]; pH 8.50 (Tris-HCl), varied ATP, 0.8 mM PRPP fixed, 25 °C): 27.9 ± 1.9 µM
Kii (MtATP-PRT [3]; pH 8.50, varied PRPP, 1.6 mM ATP fixed, 25 °C): 23.5 ± 6.5 µM
nature of inhibition versus ATP (in words) (MtATP-PRT [3]; varied ATP, saturating PRPP, pH 8.5): linear and uncompetitive
nature of inhibition versus PRPP (in words) (MtATP-PRT [3]; varied PRPP, saturating ATP, pH 8.5): linear and noncompetitive
Kii (MtATP-PRT [4]; pH 8.00, varied ATP): 4 µM and 4.0 ± 0.4 µM
Kii (MtATP-PRT [4]; pH 8.25, varied ATP): 7.9 ± 1.5 µM
Kii (MtATP-PRT [4]; pH 8.50 (pH series), varied ATP): 28.3 ± 2.1 µM
Kii (MtATP-PRT [4]; pH 8.75, varied ATP): 26.8 ± 1.5 µM
Kii (MtATP-PRT [4]; pH 9.00, varied ATP): 50.4 ± 5.5 µM
Kii (MtATP-PRT [4]; pH 9.25, varied ATP): 109.4 ± 6.8 µM
% saturation transfer to L-histidine protons, Cα-H (MtATP-PRT [5]; pH 5.5): 0%
% saturation transfer to L-histidine protons, Cβ-H2 (MtATP-PRT [5]; pH 5.5): 0%
% saturation transfer to L-histidine protons, Cδ2-H (MtATP-PRT [5]; pH 5.5): 0%
% saturation transfer to L-histidine protons, Cε1-H (MtATP-PRT [5]; pH 5.5): 0%
% saturation transfer to L-histidine protons, Cα-H (MtATP-PRT [5]; pH 6.0): 0%
% saturation transfer to L-histidine protons, Cβ-H2 (MtATP-PRT [5]; pH 6.0): 0%
% saturation transfer to L-histidine protons, Cδ2-H (MtATP-PRT [5]; pH 6.0): 0%
% saturation transfer to L-histidine protons, Cε1-H (MtATP-PRT [5]; pH 6.0): 0%
% saturation transfer to L-histidine protons, Cα-H (MtATP-PRT [5]; pH 6.5): 0%
% saturation transfer to L-histidine protons, Cβ-H2 (MtATP-PRT [5]; pH 6.5): 0%
% saturation transfer to L-histidine protons, Cδ2-H (MtATP-PRT [5]; pH 6.5): 0%
% saturation transfer to L-histidine protons, Cε1-H (MtATP-PRT [5]; pH 6.5): 0%
% saturation transfer to L-histidine protons, Cα-H (MtATP-PRT [5]; pH 7.5): 0%
% saturation transfer to L-histidine protons, Cβ-H2 (MtATP-PRT [5]; pH 7.5): 0%
% saturation transfer to L-histidine protons, Cδ2-H (MtATP-PRT [5]; pH 7.5): 0%
% saturation transfer to L-histidine protons, Cε1-H (MtATP-PRT [5]; pH 7.5): 0%
% saturation transfer to L-histidine protons, Cα-H (MtATP-PRT [5]; pH 8.0): 0%
% saturation transfer to L-histidine protons, Cβ-H2 (MtATP-PRT [5]; pH 8.0): 0%
% saturation transfer to L-histidine protons, Cδ2-H (MtATP-PRT [5]; pH 8.0): 36.9%
% saturation transfer to L-histidine protons, Cε1-H (MtATP-PRT [5]; pH 8.0): 40.4%
% saturation transfer to L-histidine protons, Cα-H (MtATP-PRT [5]; pH 8.5): 0%
% saturation transfer to L-histidine protons, Cβ-H2 (MtATP-PRT [5]; pH 8.5): 0%
% saturation transfer to L-histidine protons, Cδ2-H (MtATP-PRT [5]; pH 8.5): 81.6%
% saturation transfer to L-histidine protons, Cε1-H (MtATP-PRT [5]; pH 8.5): 88.2%
% saturation transfer to L-histidine protons, Cα-H (MtATP-PRT [5]; pH 9.0): 0%
% saturation transfer to L-histidine protons, Cβ-H2 (MtATP-PRT [5]; pH 9.0): 0%
% saturation transfer to L-histidine protons, Cδ2-H (MtATP-PRT [5]; pH 9.0): 100%
% saturation transfer to L-histidine protons, Cε1-H (MtATP-PRT [5]; pH 9.0): 100%
influence of ligand on the hexameric oligomeric state of MtATP-PRT (MtATP-PRT [6]): not influenced
pKa of the imidazole group ([7]; background statement): ~6.0
pKa of the α-amino group ([7]; stated in discussion): ~9
Ki [8]: 81 µM

[Cl-].[Cl-].[Mg+2] [MgCl2]
Kact,Mg^2+ (MtATP-PRT [1]; Table 1, saturating substrates, 200 mM KCl, 25 °C): 1900 ± 600 µM
Apparent Kact for MgCl2 (MtATP-PRT [1]; saturating concentrations of both substrates, 200 mM KCl): 1.9 ± 0.6 mM
